ChEMBL document CHEMBL4513216, “Probing the Open Global Health Chemical Diversity Library for Multistage-Active Starting Points for Next-Generation Antimalarials” (ACS Infect Dis, 2020)

Experiment: Toxicity liver stage against HepG2, at 10uM
Assay type: cell-based
Design: test concentration 10 uM, cell line HepG2-A16-CD81EGFP
Details: human, HepG2-A16-CD81EGFP cells; read-out: INHIBITION
Outline: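 Uninfected HepG2-A16-CD81EGFP cells, 3 × 10^3 per well, 1536-well, plated on prespotted compound at 10 μM final, parasite-free screening media added to match infected plates; puromycin 10 μM positive, DMSO 0.5% negative; run in parallel with 48 h PbLuc assay at 37 °C, 5% CO2; viability by CellTiter-Glo luminescence, normalized to controls.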

SMILES	cytotoxicity at 10 µM [%]
O=C(NCCCn1cccn1)C1CCC(=O)N(Cc2ccccc2F)C1 (configuration not stated)	-3.75
CC(O)CNCc1ccccc1C(F)(F)F (configuration not stated)	-3.3
COCCn1cc(CC(=O)Nc2c(C)nn(C)c2C)c2ccccc21	1.18
Cc1csc(NC(=O)Cn2nc(C)ccc2=O)n1	-5.7
COCCN1C(=O)C2(CCC(C(=O)Nc3ccccn3)CC2)N=C1C (configuration not stated)	10.7
CN1C(=O)CC(c2cnn(C)c2)C12CCN(C(=O)c1ccc[nH]1)CC2 (configuration not stated)	6.74
c1cc(CNCC2Cn3nncc3CO2)cs1 (configuration not stated)	6.13
COCc1nc2c(o1)CN(C(=O)NCc1ccccc1)C2	10.6
CC(=O)N1CC2(CCN(C(=O)N(C)C)CC2)c2cc(C)ccc21	7.7
CCC1CCCCN1C(=O)Cn1nc(-c2cc(C)oc2C)cc(N)c1=O (configuration not stated)	2.44
CC(=O)N1CCC(c2n[nH]cc2-c2ccnc(N)c2)C1 (configuration not stated)	0.355
Cn1nc(C2CNCCO2)cc1CCOc1cccc(C(F)(F)F)c1 (configuration not stated)	-1.02
Nc1nccc(C2CCCN2CCc2ccccc2)n1 (configuration not stated)	3.38
CCn1cc(S(=O)(=O)NCC2(N3CCOCC3)CCCCC2)c(C)n1	-27.5
CN(C)c1ncccc1CN1CCOC(C(=O)Nc2ccccc2)C1 (configuration not stated)	-29.7
Cc1ccc(CN2CC[C@H](O)[C@@H](n3ccc(=O)[nH]c3=O)CC2)cc1	-22.8
CC(C)N1CCCC(CCCc2ccccn2)(C(=O)O)C1 (configuration not stated)	2.6
CC(C)NC(=O)N1CCN(c2ccc(Cl)nn2)C(=O)C1	5.01
O=C(c1cccnc1)N1CCC2(CNS(=O)(=O)c3cnccc3O2)C1 (configuration not stated)	15.7
O=C(C[S+]([O-])Cc1csc(C2CCCC2)n1)Nc1ccccc1 (configuration not stated)	-42.3
Cc1ccc(C(=O)N2CCCC(N(C)C(=O)OC(C)(C)C)C2)o1 (configuration not stated)	-54
CS(=O)(=O)c1cc(C(=O)NS(=O)(=O)Cc2ccc(F)cc2)ccc1Cl	-3.38
O=C(c1ccccc1F)N(CCCO)S(=O)(=O)c1cccs1	4.95

SMILES	cytotoxicity at 10 µM [%]
CC(C)(C)c1ncc(CNCC2CN(C3CC3)CCO2)s1 (configuration not stated)	0.948
Cc1cc(N(Cc2cccnc2)C2CC2)n2nc(C(F)(F)F)nc2n1	-1.95
CC(C)CC(N)C1=NC(=C2N=CN=N2)NO1 (configuration not stated)	10.6
COc1ccc(C2CCN(Cc3cscn3)CC2)cc1	-0.243
COc1ccc(-c2nnc(C(C)N3CCOCC3)o2)cc1 (configuration not stated)	-10.4
CCCNC(=O)CN(C)C1CCN(c2ccc(Cl)cc2)CC1	1.41
CCCN(CCC)C(=O)CN1CCCC1C(=O)N(C)C (configuration not stated)	7.42
COC(=O)C(CNC(=O)Nc1nncs1)Cc1ccc(F)cc1 (configuration not stated)	0.571
O=C(CN(Cc1cccs1)c1ccc(F)cc1)NC1CCOCC1	13.5
N#Cc1ccc(CCC(=O)N2CCC(CN3CCOCC3)CC2)cc1	-4.97
NC(=O)N1CCCC(C(=O)Nc2cccc(Cl)c2)C1 (configuration not stated)	8.16
CCn1nc2c(cc1=O)CN(c1nc3ccccc3s1)CC2	7.5
CC(C)Cc1noc(CC2CCS(=O)(=O)C2)n1 (configuration not stated)	3.03
CCSCCC(=O)NCCn1nc2ccccn2c1=O	-9.53
CC(C)c1ncc2c(n1)CN(Cc1cccc3c1OCCO3)CC2	-4.34
CCC(CC)c1cc(CNC(=O)N2CCC[C@@H]2CO)on1	-5.16
CCC(CC)NC(=O)CN1CCN(C(=O)N(C)C)CC1	-3.7
Cc1nn(C)c(C)c1NC(=O)CNc1cc(C(F)(F)F)ccc1F	13.4
Cc1nn(C)c(C)c1CCC(=O)OCC(=O)N1CCc2sccc2C1	0.927
Cc1nn(C)c(C)c1C(=O)NCc1cccnc1OC1CCCC1	-0.171
Cc1noc(C)c1CC(=O)Nc1ccn(CC(N)=O)n1	9.86
CCc1nc(CC)n(CC(=O)NCc2ccccc2C)n1	15.2
CC(C)c1noc(CCNC(=O)N2CCSC(C(C)C)C2)n1 (configuration not stated)	-2.65

SMILES	cytotoxicity at 10 µM [%]
CC(CCc1ccccc1)N1CCC(C(=O)Nc2cnccn2)CC1 (configuration not stated)	13.2
CCS(=O)(=O)N(C)CCCNC(=O)c1cc(Cl)cc2cccnc12	15
CC(NC(=O)NCc1cccnc1N(C)C)c1cccs1 (configuration not stated)	1.76
CC(c1cccc(Cl)c1)N(C)CCS(=O)(=O)CCC(N)=O (configuration not stated)	-45.8
CC(C)Sc1ccc(C(C)NC(=O)Cn2cccnc2=O)cc1 (configuration not stated)	16.8
O=C(c1cc[nH]n1)N1CCCC1C1CCN(Cc2ccccc2)CC1 (configuration not stated)	1.98
CC(=O)N1CCC2(CC1)CN(CC1CC1)c1ccc(F)cc12	-113
CC(=O)N1CCO[C@@H]2CN(S(=O)(=O)C3CC3)CC[C@@H]2C1	-112
CC(C)Cn1cncc1CNC1CCSC1 (configuration not stated)	-2.34
COc1ccccc1CC(=O)N(CCN1CCOCC1)Cc1ccco1	2.91
COC1CCN(S(=O)(=O)N2C[C@H](c3ccccc3)[C@@H](N)C2)CC1	11.8
Cc1nc(CN2CCC3(CCCO3)CCC2=O)no1 (configuration not stated)	-0.452
O=c1c2sccc2ncn1Cc1cc(C2CC2)[nH]n1	0.463
Cc1cc(C)c(C(=O)NC(c2nnc3n2CCNCC3)C(C)C)c(C)c1 (configuration not stated)	-7.01
Cc1nn(C)c2nc(N3CCN(Cc4nccn4C)CC3)sc12	-4.66
CC(c1ccccn1)N(C)Cc1ccc(-n2ccnc2)cc1 (configuration not stated)	-0.452
Cc1cc(N2CCCN(c3nc(C)nc(C)c3C)CC2)ccn1	-13.1
Cc1cc(C)cc(CN2CCN(Cc3ccc4nonc4c3)CC2=O)c1	0.403
COc1ccc2c(C)nc(N3C[C@@H](C)O[C@@H](C)C3)nc2c1	6.77
Cn1c(Cn2ncc(N3CCCC3)cc2=O)nc2ccccc21	5.65
CCc1oc(C(=O)NCCSc2ncn[nH]2)cc1CN1CCCC1	-5.25
CN(CCCc1cnn(C)c1)C(=O)C1CCCN(C2CCCC2)C1 (configuration not stated)	-7.17
CCn1nc(C(C)C)cc1C(=O)NCc1nc2ccc(OC)cc2[nH]1	4.28

SMILES	cytotoxicity at 10 µM [%]
CCC(CO)N(Cc1ccsc1)Cc1ccccc1C#N (configuration not stated)	9.64
CCN(CC)CCc1nc2c([nH]1)CC(c1ccc(Cl)cc1)CNC2=O (configuration not stated)	-58.9
COCC(=O)N(Cc1cccnc1)CC1CCCN(C2CCCCC2)C1 (configuration not stated)	1.72
O=C(NCc1cccnc1)C1CN(c2cnc3ccccc3n2)CCN1 (configuration not stated)	-48.9
CC(=O)N[C@@H]1CN(Cc2oc3ccccc3c2C)C[C@H]1c1ccc(C)o1	-12.3
COCCn1cnnc1Cn1ccnc1-c1ccoc1	-2.66
C/C(=C\c1ccco1)CN(C)C(C)c1ccccn1 (configuration not stated)	-3.49
CN1CC(c2ccccc2)CC12CCN(C(=O)c1ccc(Cl)cc1)CC2 (configuration not stated)	-2.72
CN(CCNc1ncc2c(n1)CCN2c1ccccc1)S(C)(=O)=O	0.557
Cc1cnccc1CN(C)C(=O)C(C)(C)NC(=O)c1cccs1	6.89
Cc1nc(NC(=O)N2CCCC(N(C)C)C2)nn1C (configuration not stated)	-9.4
COc1ccccc1OCc1cc(C(=O)N2CCN(C(C)=O)CC2)n[nH]1	-2.59
CC(C)N1CCC(NCc2cccnc2N(C)Cc2ccccc2)CC1	21
COc1ncc(CN2CC[C@@](C)(O)[C@H](Oc3cccc(F)c3)C2)cn1	1.68
O=C(NC1CCN(C2CC2)CC1)N1CCN(c2cnccn2)CC1	-6.97
Cn1cc(CCNCc2cc(Br)c3c(c2)OCO3)cn1	-18
O=C(CN1CCCC(Cn2cncn2)C1)NCCC1=CCCCC1 (configuration not stated)	-3.33
COc1ccccc1OCCNC1CCCN(Cc2noc(C)n2)C1 (configuration not stated)	-19.1
CCN(Cc1ccc2c(c1)OCO2)C(=O)Cn1cccnc1=O	-2.27
CCN(Cc1ccc2c(c1)OCCO2)C(=O)Cn1cccnc1=O	-5.1
CCc1nc(CN2CCCN(Cc3nnc(C4CC4)o3)CC2)no1	-9.26
O=C(c1ccc2c(c1)OCCO2)N1CCCC(n2ccnc2)C1 (configuration not stated)	-16.3
Cc1cc(C)n(CC2CCCN2Cc2nc(N)c3ccccc3n2)n1 (configuration not stated)	-11.7

SMILES	cytotoxicity at 10 µM [%]
Cc1cnn(CC2CCCN2Cc2noc(C3CC3)n2)c1 (configuration not stated)	-17.3
Cc1cc(C)cc(OCCN2CCn3c(C)nnc3C2)c1	-9.08
COc1cc(S(=O)(=O)N2CCCc3ccccc32)cc(C(=O)O)c1OC	1.8
Cc1cnn(CC2CCCCN2CCCS(N)(=O)=O)c1 (configuration not stated)	4.02
CC(C)Oc1ncccc1CNC(=O)c1ccco1	1.32
CCN1CCN(C2CCN(Cc3nc4ccccc4o3)CC2)C1=O	5.61
Cc1cnn(CCNCC(=O)NCC2(c3ccccc3)CCC2)c1	5.87
CC1c2ncc(COCc3ccccn3)n2CCN1C1CCCC1 (configuration not stated)	12.8
Cc1ccc2c(n1)N(CCn1cccn1)CCN(C(=O)NC1CC1)C2	-4.58
CN(Cc1ccncc1)C1COC2(CCN(c3ncc(F)cn3)CC2)C1 (configuration not stated)	6.95
O=C([C@H]1CN(Cc2ccncc2)C[C@H]2OCC[C@@H]12)N1CCCCO1	9.01
CO[C@@H]1CCN(c2nnc(C)s2)C[C@@H]1Cc1ccccc1	10.5
Fc1cnc(N2CC[C@@H]3OC(COCc4cccnc4)CC[C@@H]32)nc1 (some centres not stated)	9.94
O=C(c1ccncc1)N1CCOC2(COCCN(c3cncnc3)C2)C1 (configuration not stated)	8.58
CC(C)N1[C@@H](C(=O)NCCN(C)C)C[C@H]2CN(c3ncccn3)C[C@H]21	8.73
Cc1cc(S(=O)(=O)NC(C)(C)CN)c(F)cc1F	4.87
Cc1cc(F)c(S(=O)(=O)NCC(C)(C)N)cc1F	6.65
COCC1CC2(CCN(CC3CC3)CC2)CN1Cc1csc(C)n1 (configuration not stated)	4.26
Cn1cccc1C(=O)N1CCC2(CCN(C(=O)c3cccnc3)C2)CC1	-102
CCC1=N[C@@]2(CC[C@@H]3CN(Cc4ccccc4C)C[C@@H]32)C(=O)N1	8.4
